# Measurements pooled from the literature.
# Compare with care: the assays were run in different laboratories.
# Target: Cholinesterase (BCHE, Homo sapiens, UniProt P06276)
# Read-out: enzyme activity
# Action: inhibitor
Compound,assay,test system,IC50
Cc1ccc(S(=O)(=O)n2cc(Br)c(=O)[nH]c2=O)cc1,Ellman,,137 nM
C#CCNc1nc(NCCCC2CCN(Cc3ccccc3)CC2)c(C#N)cc1C#N,Ellman,,1920 nM
CC(C)(C)c1cccc(OP(=O)(Oc2cccc(C(C)(C)C)c2)Oc2cccc(C(C)(C)C)c2)c1,,liver microsomes,> 20 µg/mL
C=CCn1c2cc(OC(=O)CCCCN3CCN(Cc4cccc(Cl)c4)CC3)ccc2c2ccnc(C)c21,Ellman,,568 nM
CC(C)c1ccc(OP(=O)(Oc2ccc(C(C)C)cc2)Oc2ccc(C(C)C)cc2)cc1,,liver microsomes,> 20 µg/mL
C=CCn1c2cc(OC(=O)CCCN3CCN(Cc4ccccc4)CC3)ccc2c2ccnc(C)c21,Ellman,,163 nM
CC(C)(C)c1ccc(OP(=O)(Oc2ccc(C(C)(C)C)cc2)Oc2ccc(C(C)(C)C)cc2)cc1,,liver microsomes,> 20 µg/mL
Cc1cc(O)nc(O)n1,Ellman,,368 nM
C=CCn1c2cc(OC(=O)CCCCCN3CCN(Cc4ccccc4)CC3)ccc2c2ccnc(C)c21,Ellman,,464 nM
CS(=O)(=O)n1cc(Br)c(=O)[nH]c1=O,Ellman,,195 nM
C=CCn1c2cc(OC(=O)CCCCN3CCN(Cc4ccc(Cl)cc4)CC3)ccc2c2ccnc(C)c21,Ellman,,674 nM
C[N+](C)(C)CCCCCCCCCC[N+](C)(C)C,,,17400 nM
